An excerpt weighted towards active compounds, which were near 4.5% of everything screened.
p97 inhibitor = human p97 ATPase inhibition | inhibition, % at 8 µM | 0.42% of 220,000 active | AID 1481 | P55072 | recombinant p97 ATPase, Kinase-Glo ATP luminescence, 3 h; in the data active means inhibition above about 15%;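 further: 0% = DMSO vehicle and 100% = wells lacking enzyme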
Target sequence (P55072 whole entry, looked up): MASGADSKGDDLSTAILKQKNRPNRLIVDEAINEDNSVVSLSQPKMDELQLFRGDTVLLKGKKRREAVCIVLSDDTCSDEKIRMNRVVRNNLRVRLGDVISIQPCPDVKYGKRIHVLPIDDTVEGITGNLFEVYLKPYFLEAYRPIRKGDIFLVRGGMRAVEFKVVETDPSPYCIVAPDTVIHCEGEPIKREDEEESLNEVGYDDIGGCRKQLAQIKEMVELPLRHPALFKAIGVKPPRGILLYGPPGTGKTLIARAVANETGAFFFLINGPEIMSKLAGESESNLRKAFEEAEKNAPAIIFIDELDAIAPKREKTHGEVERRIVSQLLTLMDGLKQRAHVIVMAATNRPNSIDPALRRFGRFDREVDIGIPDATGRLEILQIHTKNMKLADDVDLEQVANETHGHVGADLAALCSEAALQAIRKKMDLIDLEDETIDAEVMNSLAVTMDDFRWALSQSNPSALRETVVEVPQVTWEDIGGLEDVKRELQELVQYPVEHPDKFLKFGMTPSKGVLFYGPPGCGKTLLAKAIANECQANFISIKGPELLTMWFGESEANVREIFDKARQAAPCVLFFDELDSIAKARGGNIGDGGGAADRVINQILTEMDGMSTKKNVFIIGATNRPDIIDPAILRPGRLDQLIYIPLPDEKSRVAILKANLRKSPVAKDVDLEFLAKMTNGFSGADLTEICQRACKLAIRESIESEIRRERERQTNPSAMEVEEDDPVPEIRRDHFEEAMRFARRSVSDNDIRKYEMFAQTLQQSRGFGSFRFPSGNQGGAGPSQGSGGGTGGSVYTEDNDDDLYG
UPR XBP1 act = activators of adaptive arm of unfolded protein response (XBP1); CHO-XBP1 luciferase reporter, IRE1-XBP1 UPR activation, luminescence; percent of tunicamycin response, DMSO as zero; activation, % at 20 µM; 0.33% of 330,000 active; AID 463104;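 active means versus positive control, 20 µM dose yields 30% or more activation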;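 further: 100% = tunicamycin at 10 µg/mL and 0% = DMSO only wells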
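Material: IRE1-XBP1 luciferase reporter CHO line / Quantity: one thousand reporter cells per well / Buffer or medium: F12 with 10% serum / Compound: 20 µM single concentration, DMSO 1% / Times: 6 h treatment, 37 °C / Detection: Steady-Glo luciferase glow luminescence, 10 min after reagent addition / Benchmarks: tunicamycin high, DMSO low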
PfM18AAP inh = blocks P. falciparum M18 aspartyl aminopeptidase | recombinant PfM18AAP, H-Glu-NHMec fluorogenic cleavage | inhibition, % at 7.35 µM | 1.2% of 290,000 active | AID 1822;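 active means inhibition above the campaign mean inhibition over all tested compounds plus 3 SD, cut at about 28% in these data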;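 further: 0% = plate median of test compound wells and 100% = 2 mM ZnCl2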
CHOP inh = CHOP inhibition in unfolded protein response. CHO-K1 CHOP-promoter luciferase, tunicamycin-induced, 15-18 h. inhibition, % at 10 µM. 3.8% of 220,000 active;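 active means compounds that reduced the stress-induced luciferase reporter signal by more than about 70% of percent inhibition, limit read from the data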;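 further: 0% = tunicamycin plus vehicle and 100% = wells without tunicamycin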
UPR CHOP act = activators of apoptotic arm of unfolded protein response (CHOP); CHO-CHOP luciferase reporter, UPR activation, luminescence; percent of tunicamycin response over DMSO baseline; activation, % at 10 µM; 0.34% of 330,000 active; AID 449763;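 active means at 10 µM dose, activation of 40% or more, normalized to positive control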;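 further: 100% = tunicamycin at 10 µg/mL and 0% = DMSO alone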
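Assay system: CHO cells with stable CHOP pathway luciferase reporter; Buffer or medium: F12 plus 10% serum; Times: 16-18 h cell attachment, then 6 h compound exposure, 37 °C; Signal: luciferase luminescence; Read-out basis: percent activation relative to tunicamycin control; Control set: tunicamycin high control, DMSO low control.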
NS3 helicase inh = inhibitors of Hepatitis C virus NS3 helicase. inhibition, % at 10.9 µM. NS3 helicase DNA unwinding, Cy5 molecular beacon fluorescence. AID 1800. 0.56% of 290,000 active;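 active means inhibition above the mean of all tested compounds plus 3 SD, set per campaign, cut at about 35% in these data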;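 further: 0% = DMSO wells and 100% = thioflavine S control wells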
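assay system = NS3 helicase fragment of HCV | buffer or medium = MOPS pH 6.5, MgCl2, DTT, Tween20, BSA | timing = 60 min unwinding reaction at 25 °C after ATP addition | signal = Cy5 beacon fluorescence read at start and 1 h | read-out basis = % inhibition of unwinding | control set = low DMSO, high thioflavine S at 110 µM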
UPR XBP1 confirm = confirmation of adaptive unfolded protein response (XBP1) activators; activation, % at 20 µM; 63% of 1,000 active; CHO-XBP1 IRE1-XBP1 luciferase reporter, luminescence; shares compounds with UPR XBP1 act; AID 485299;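 active means reporter signal at least 30% of the positive control's activation in two or more of four replicate wells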;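 further: plate controls were DMSO negative control for no effect and tunicamycin 10 µg/mL positive control for full effect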
An asterisk follows results filed as active; . = no result shown.

SMILES	p97 inhibitor	UPR XBP1 act	PfM18AAP inh	CHOP inh	UPR CHOP act	NS3 helicase inh	UPR XBP1 confirm
CCCc1cc(=O)oc2cc(OCC(=O)NCCc3c[nH]c4ccccc34)ccc12	.	0	1	.	2	-18	.
COCCC1CCCCN1C(=O)c1cc(COc2ccc(-n3cncn3)cc2)on1 (centres undefined)	.	-3	-1	.	8	0	.
CCCCCCCCCCOC(=O)Cn1c(COc2ccc(Cl)cc2)[n+](C)c2ccccc21	.	36*	7	.	-1	-50	36*
OCCCn1c(C2CCCN2c2nc(-c3ccc(F)cc3)cs2)nc2cc(Cl)c(N3CCCCC3)cc21 (centres undefined)	.	100*	.	.	0	.	48*
Cc1ccc(C(C(=O)NCc2ccco2)N(C(=O)CNC(=O)c2cccs2)c2c(C)cc(C)cc2C)cc1 (centres undefined)	3	36*	0	74*	25	0	32*
COc1ccc(-c2cc(C#N)nc(Cl)n2)cc1	3	30*	2	-41	5	15	27
COc1cc2cc(CCO)oc(=O)c2cc1OC	.	0	.	.	1	.	.
COc1cc2c(cc1OC)CN(C(=O)CN1C(=O)c3ccc([N+](=O)[O-])cc3C1=O)CC2	.	-4	.	.	-2	.	.
CCCCCCCCCCOC(=O)Cn1c(COc2cccc(C)c2)[n+](C)c2ccccc21	.	34*	-3	.	5	-55	17
CC(C)N(C(=O)[C@H]1C[C@H](CC(=O)NCC23CC4CC(CC(C4)C2)C3)C(=O)N2CCc3c([nH]c4ccc(Cl)cc34)[C@]12C)C(C)C	.	39*	.	.	9	.	50*
Cc1ccccc1-n1c(SCC(=O)Nc2ccccc2Cl)nc2n[nH]c(C)c2c1=N	.	5	6	.	3	-8	.
COc1ccc(NC(=O)CCCn2cnc3ccccc3c2=O)c(OC)c1	.	-1	1	.	-1	8	.
NS(=O)(=O)c1ccc(NC(=O)COC(=O)c2cn(-c3ccccc3)nc2-c2ccc(F)cc2)cc1	5	68*	0	78*	3	-4	89*
CN(C)CCOc1ccc(-c2c(-c3ccccc3)sc3ccccc23)cc1	.	60*	.	.	4	.	55*
COc1cccc(C(=O)Oc2ccc(N3C(=O)CCC3=O)c(C)c2)c1	1	0	2	1	-2	-3	.
O=C(N/N=C/C(Br)=C\c1ccccc1)c1n[nH]c2c1CCC2	-4	35*	3	.	5	6	36*
S=C(Nc1cccc(Cl)c1)NC1CCCCC1	-3	37*	0	44	0	4	-1
CCOc1cc(/C=C2/C(=O)ON=C2C)ccc1O	.	14	25	.	8	14	.
CCOc1ccc(CCNC(=O)C(C)N2C(=O)CC(C)(C)Sc3ccccc32)cc1 (centres undefined)	.	-1	-4	.	-2	-6	.
Cc1cc(C(=O)OCC(=O)N2CC(=O)Nc3ccccc32)no1	1	1	8	22	-1	2	.
CCOC(=O)C1=C(O)/C(=C/c2cc(OC)c(OC)c(OC)c2)SC1=Nc1ccc(OC)cc1	6	36*	-10	31	4	3	18
CCN(CC)C(=O)c1ncn(C)c1C(=O)N(CC)CC	.	-1	.	.	1	.	.
N#C/C(=C\c1cccc([N+](=O)[O-])c1)C(=O)NCc1cccnc1	2	-1	0	-21	-1	1	.
CCOc1cc(/C=N/NC(=O)Cn2nc([N+](=O)[O-])cc2C)cc(Br)c1OCc1ccccc1C	6	57*	2	60	17	-1	80*
CCN(c1cccc(C)c1)S(=O)(=O)c1cc2c3c(c1)CCN3C(=O)CC2	.	-2	.	.	-1	.	.
SMILES	p97 inhibitor	UPR XBP1 act	PfM18AAP inh	CHOP inh	UPR CHOP act	NS3 helicase inh	UPR XBP1 confirm
COc1ccc(Cn2c(-c3ccccc3C)nc3c(c(=O)c4ccccc4n3C)c2=O)cc1	.	41*	.	.	8	.	2
CC(C)(C)NC(=O)C(=O)NC(=O)c1c(F)cccc1Cl	3	-1	-9	14	-2	2	.
COc1ccc(S(=O)(=O)N2CCN(S(=O)(=O)c3ccc4c(c3)OCCO4)CC2)cc1	8	38*	5	-32	-2	2	14
COc1cc2c(cc1OC)C(c1ccc(-c3ccccc3Cl)o1)=NCC2	-4	-2	2	42	-1	-17	.
COc1ccc(Nc2ncnc3sc(C)cc23)c(OC)c1	.	30*	-5	.	5	-17	1
CCOc1ccccc1NC(=O)c1nc(S(=O)(=O)Cc2cccc(C)c2)ncc1Cl	.	-10	-56	.	-10	-1	.
COc1cc(CN2CCCCC2)ccc1OCc1ccccc1	.	37*	1	.	4	-4	1
Cc1cc(OCC(=O)OCC(=O)N(C)Cc2ccccc2C)ccc1Cl	.	-4	.	.	-2	.	.
COc1ccc(OC)c(NC(=O)c2cc3oc4ccccc4c3cc2O)c1	6	37*	5	28	2	1	6
CC(C)N(C(=O)[C@H]1CC(CC(=O)NCCC2=CCCCC2)C(=O)N2CCc3c([nH]c4ccccc34)[C@]12C)C(C)C (some centres undefined)	.	1	.	.	4	.	.
O=C1c2ccccc2C(=O)N1Cc1cc(-c2ccc(Cl)cc2)no1	2	4	-1	.	1	5	.
CCOC(=O)c1ccc(NC(=O)CNNC(=O)COc2ccccc2C)cc1	.	-1	.	.	0	.	.
O=C(c1ccc(Br)cc1)N1CCCc2ccccc21	.	0	-2	.	2	-16	.
CCc1nnc(NC(=O)CCN2C(=O)C3CCCCC3C2=O)s1 (centres undefined)	.	-4	-1	.	1	3	.
O=C(Nc1nc2ccccc2s1)c1cc2c(s1)-c1ccccc1OC2	2	134*	-8	22	24	-3	93*
Oc1ccc(Nc2nc(N3CCCC3)c3ccccc3n2)cc1	1	2	-12	.	-2	-11	.
COc1ccc(-c2c(C(C)=O)c(C)nc3sc4c(c23)NC(c2ccccc2)NC4=O)cc1 (centres undefined)	-2	60*	-9	7	2	0	12
CCOc1cc2c3c(c1)C(C)=CC(C)(C)N3C(=O)C2=O	4	41*	0	-17	0	-1	32*
COc1ccccc1-c1c(C)nn2c(N3CCOCC3)cc(C)nc12	.	-1	4	.	0	21	.

Source: PubChem BioAssay (several laboratories)
